HDAC3 inh – blocks human histone deacetylase 3. recombinant HDAC3, fluorogenic peptide/trypsin coupled, fluorescence. inhibition, % at 8.3 µM. actives 0.15% (n = 320,000). AID 2718; in the data active means inhibition above about 26%, passing the limit was not always enough; inconclusive means no clear call, values can overlap the other calls
Target sequence (O15379 whole entry, looked up): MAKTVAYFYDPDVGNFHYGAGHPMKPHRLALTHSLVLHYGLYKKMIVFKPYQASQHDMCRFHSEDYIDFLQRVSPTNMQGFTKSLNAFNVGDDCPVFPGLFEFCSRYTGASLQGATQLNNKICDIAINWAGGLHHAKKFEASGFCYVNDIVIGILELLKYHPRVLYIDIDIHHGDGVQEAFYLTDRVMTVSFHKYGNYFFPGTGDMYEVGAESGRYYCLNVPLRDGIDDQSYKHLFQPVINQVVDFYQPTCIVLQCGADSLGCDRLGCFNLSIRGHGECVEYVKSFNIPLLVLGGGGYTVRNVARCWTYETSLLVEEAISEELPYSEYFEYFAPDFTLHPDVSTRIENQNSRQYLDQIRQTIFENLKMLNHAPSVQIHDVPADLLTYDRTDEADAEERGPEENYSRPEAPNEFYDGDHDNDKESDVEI
PolyA inhibitor – inhibitors of polyadenylation in S. cerevisiae; S. cerevisiae SKY197-pL101 polyadenylation reporter, beta-gal luminescence; efflux-impaired pdr1/pdr3 knockout yeast; score 100 = 6 SD above DMSO; activity score, % at 12 µM; actives 0.02% (n = 300,000); AID 1875;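 active means lowest replicate activity score at least 50, where 100 means six control SD above control mean; inconclusive means lowest score under 50 but half or more replicates reach 50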;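 further: yeast exposed to compound for 9 h at 30 °C; higher score means more reporter readthrough which indicates perturbed polyadenylation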
T cruzi inh – T. cruzi replication inhibition; inhibition, % (no concentration beside the values); actives 1.4% (n = 300,000); T. cruzi beta-gal in NIH3T3, luminescence, 90 h; AID 1885;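 active means mean inhibition across valid replicates above about 55%, limit read from the data; inconclusive means mean below that limit but half or more replicates reach it; inactive means mean below it, under half of replicates reach it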;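 further: signal also drops with host cell toxicity which is not excluded here; higher percent means less beta-gal luminescence so fewer parasites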
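Incubation – ≥90 h infection period, 3 h prior cell attachment · System – NIH/3T3 fibroblasts plus reporter T. cruzi · Doses – compound pinned at 50 nL/well, DMSO · Read-out basis – percent inhibition of parasite-derived β-gal signal · Signal – luminescent β-galactosidase signal after 60 min lysis · Also added – 5000 T. cruzi trypomastigotes/well · Medium – Low-serum DMEM with 2% FBS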
AI-2 QS mod – Vibrio harveyi AI-2 quorum sensing modulation. Vibrio harveyi JMH597 AI-2 luminescence/OD600 ratio, 9 h; active compounds read low; strain lacks LuxN and CqsS sensors; 0 = neutral-control median. activity change, % at 7.5 µM. actives 0.4% (n = 300,000). AID 2094; in the data active means activity change below about -75%, passing the limit was not always enough; inconclusive means no clear call, values can overlap the other calls;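 further: luminescence divided by OD600 gain over 9 h not by final OD600 alone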
Efflux pump inh – antifungal efflux pump inhibition, Nile Red retention; actives 0.44% (n = 330,000); inhibition, % at 10 µM; S. cerevisiae Candida pump triplex; AID 485275;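 active means plate passing quality check with inhibition over a set limit, or well fluorescence over plate mean plus 4 SD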;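 further: Nile Red retained in pooled yeast measured as flow cytometry median fluorescence; higher means more Nile Red kept so more efflux inhibition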
Yeast cmpd fluor – flagged as fluorescent in efflux inhibitor counter-screen. shares compounds with Efflux pump inh. S. cerevisiae AD/pABC3, compound fluorescence, flow cytometry. fluorescence ratio to DMSO, % at 10 µM. actives 4% (n = 1,700). AID 588517;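 active means fluorescence ratio to DMSO above its plate's cutoff, the plate mean ratio plus 5 SD, cut at about 210% in these data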;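 further: unstained yeast with no Nile Red so the signal is compound autofluorescence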
CaMdr1 efflux inh – inhibitors of Candida albicans Mdr1 efflux pump. shares compounds with Efflux pump inh. S. cerevisiae AD/CaMDR1, Nile Red efflux, flow cytometry. inhibition, % at 10 µM. actives 1% (n = 1,700). AID 588518; in the data active means inhibition above about 26%;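 further: higher means more Nile Red retained so more efflux inhibition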
Cdr2 pump inh – inhibitors of Candida albicans Cdr2 efflux pump | Nile Red retention ratio vs DMSO, % at 10 µM | shares compounds with Efflux pump inh | actives 4% (n = 1,700) | S. cerevisiae AD/CaCDR2, Nile Red retention, flow cytometry | AID 588520; in the data active means Nile Red retention ratio vs DMSO above about 190%;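 further: higher ratio means more blocking of Cdr2 efflux of the dye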
CaCdr1 efflux inh – Candida Cdr1 efflux pump inhibition | shares compounds with Efflux pump inh | S. cerevisiae AD/CaCDR1, Nile Red efflux, flow cytometry | inhibition, % at 10 µM | actives 1% (n = 1,700) | AID 588522;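 active means inhibition above the screen-wide mean plus twice its standard deviation, cut at about 32% in these data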
Hits are given with their value. A selection: hits, their analogues and other compounds. The true share with any hit is near 2.2%.

How did Cc1cc(C)c2c(n1)sc1c(-c3ccccc3)c(C#N)c(N)nc12 do in these assays?
HDAC3 inh: inactive; PolyA inhibitor: inactive; T cruzi inh: inactive; AI-2 QS mod: inactive; Efflux pump inh: 17.7; Yeast cmpd fluor: inactive; CaMdr1 efflux inh: inactive; Cdr2 pump inh: inactive; CaCdr1 efflux inh: inactive

How did CCOC(=O)CSc1nc2c(c(=O)[nH]c(=O)n2C)n1CCc1ccccc1 do in these assays?
HDAC3 inh: inactive; PolyA inhibitor: inactive; T cruzi inh: inactive; AI-2 QS mod: inactive; Efflux pump inh: inactive

What do the screens show for `COc1ccc(N(CC(=O)Nc2cccc([N+](=O)[O-])c2C)S(C)(=O)=O)cc1OC`?
HDAC3 inh: inactive; PolyA inhibitor: inactive; T cruzi inh: inactive; AI-2 QS mod: inactive; Efflux pump inh: 8.9; Yeast cmpd fluor: inactive; CaMdr1 efflux inh: inactive; Cdr2 pump inh: inactive; CaCdr1 efflux inh: inactive

How did CC(C)C[C@H](NC(=O)c1nc[nH]c1C(=O)N(C)Cc1ccccc1)C(=O)OC(C)(C)C do in these assays?
HDAC3 inh: inconclusive; PolyA inhibitor: inactive; T cruzi inh: inactive; AI-2 QS mod: inactive; Efflux pump inh: 0.9; Yeast cmpd fluor: inactive; CaMdr1 efflux inh: inactive; Cdr2 pump inh: inactive; CaCdr1 efflux inh: inactive

Results for COc1ccc(/C=N/N=C2/NC(=O)C(CC(=O)O)S2)cc1OCc1ccc(Cl)cc1 (configuration not stated) ?
HDAC3 inh: inactive; PolyA inhibitor: inactive; T cruzi inh: inactive; AI-2 QS mod: inactive; Efflux pump inh: 13; Yeast cmpd fluor: inactive; CaMdr1 efflux inh: inactive; Cdr2 pump inh: inactive; CaCdr1 efflux inh: inactive

What do the screens show for `CN(Cc1ccco1)S(=O)(=O)c1csc(C(N)=O)c1`?
HDAC3 inh: inactive; PolyA inhibitor: inactive; T cruzi inh: inactive; AI-2 QS mod: inactive; Efflux pump inh: inactive

Results for CN(C)/C(CN1CCN(C=O)CC1)=C1\N=C(c2ccccc2)OC1=O ?
HDAC3 inh: inactive; PolyA inhibitor: inactive; T cruzi inh: inactive; AI-2 QS mod: inactive; Efflux pump inh: 0.5; Yeast cmpd fluor: inactive; CaMdr1 efflux inh: inactive; Cdr2 pump inh: inactive; CaCdr1 efflux inh: inactive

Results for O=C(COC(=O)CC1CCCC1)Nc1ccccc1[N+](=O)[O-] ?
HDAC3 inh: inactive; Efflux pump inh: 0.9; Yeast cmpd fluor: inactive; CaMdr1 efflux inh: inactive; Cdr2 pump inh: inactive; CaCdr1 efflux inh: inactive

Results for COCCN(CC(=O)Nc1cc(Cl)ccc1-n1cncn1)Cc1nc2ccccc2c(=O)[nH]1 ?
HDAC3 inh: inactive; Efflux pump inh: inactive

How did CC1(C)OC(=O)C(=NNc2ccccc2)C(=O)O1 do in these assays?
HDAC3 inh: inactive; PolyA inhibitor: inactive; T cruzi inh: inactive; AI-2 QS mod: inactive; Efflux pump inh: 9.7; Yeast cmpd fluor: inactive; CaMdr1 efflux inh: inactive; Cdr2 pump inh: inactive; CaCdr1 efflux inh: inactive

What do the screens show for `Cc1ccc(C(=O)Nc2ncc3c(n2)CC(c2ccco2)CC3=O)cc1` (configuration not stated)?
HDAC3 inh: inactive; PolyA inhibitor: inactive; T cruzi inh: inactive; AI-2 QS mod: inactive; Efflux pump inh: 9.0; Yeast cmpd fluor: inactive; CaMdr1 efflux inh: inactive; Cdr2 pump inh: inactive; CaCdr1 efflux inh: inactive

Results for Cc1cc(NS(=O)(=O)c2ccc(NC(=O)COc3cc(C)c(Cl)c(C)c3)cc2)no1 ?
HDAC3 inh: inactive; Efflux pump inh: inactive

Results for COc1ccc(CNc2ccc(Br)cc2)cc1 ?
HDAC3 inh: inactive; PolyA inhibitor: inactive; T cruzi inh: inactive; AI-2 QS mod: inactive; Efflux pump inh: inactive

Results for CCN(Cc1nc2cc(Cl)ccc2c(=O)[nH]1)C(=O)c1cccc(OCc2c(C)noc2C)c1 ?
HDAC3 inh: inactive; Efflux pump inh: 1.6; Yeast cmpd fluor: inactive; CaMdr1 efflux inh: inactive; Cdr2 pump inh: inactive; CaCdr1 efflux inh: inactive

What do the screens show for `CCCn1c(N2CCC(Cc3ccccc3)CC2)nc2c1c(=O)[nH]c(=O)n2C`?
HDAC3 inh: inactive; PolyA inhibitor: inactive; T cruzi inh: inactive; AI-2 QS mod: inactive; Efflux pump inh: inactive

What do the screens show for `C[N+]1(CC(O)COCC2COc3ccccc3O2)CCOCC1` (configuration not stated)?
HDAC3 inh: inactive; PolyA inhibitor: inactive; T cruzi inh: inactive; AI-2 QS mod: inactive; Efflux pump inh: inactive

How did CCCc1[nH]n(-c2ccc([N+](=O)[O-])cc2)c(=O)c1C=NCCc1ccc(OC)c(OC)c1 do in these assays?
HDAC3 inh: inactive; PolyA inhibitor: inactive; T cruzi inh: inactive; AI-2 QS mod: inactive; Efflux pump inh: 0.8; Yeast cmpd fluor: inactive; CaMdr1 efflux inh: inactive; Cdr2 pump inh: inactive; CaCdr1 efflux inh: inactive

What do the screens show for `CCCCCCCC(=O)Nc1cc(C(=O)NCCC)ccc1N1CCC2(CC1)CC(c1ccccc1)=NO2`?
HDAC3 inh: inactive; PolyA inhibitor: inactive; T cruzi inh: 57.1; AI-2 QS mod: inactive; Efflux pump inh: 0.9; Yeast cmpd fluor: inactive; CaMdr1 efflux inh: inactive; Cdr2 pump inh: inactive; CaCdr1 efflux inh: inactive

What do the screens show for `CCc1nnc(NC(=O)c2ccc(S(=O)(=O)N3CCc4ccccc4C3)cc2)s1`?
HDAC3 inh: inactive; PolyA inhibitor: inactive; T cruzi inh: inactive; AI-2 QS mod: inactive; Efflux pump inh: inactive

How did C[n+]1c2n(c3ccccc31)N=C(c1ccc(Br)cc1)CS2 do in these assays?
HDAC3 inh: inactive; PolyA inhibitor: inactive; T cruzi inh: inactive; AI-2 QS mod: inactive; Efflux pump inh: inactive

Results for O=C(Nc1ccccc1)C1=C[C@@H](c2ccccc2)C[C@@H](OCc2ccc(CO)cc2)O1 ?
HDAC3 inh: inactive; PolyA inhibitor: inactive; T cruzi inh: inactive; AI-2 QS mod: inactive; Efflux pump inh: inactive

What do the screens show for `COc1ccc(CN(C)C(=O)c2[nH]c(C)c(C(C)=O)c2C)cc1F`?
HDAC3 inh: inactive; PolyA inhibitor: inactive; T cruzi inh: inactive; AI-2 QS mod: inactive; Efflux pump inh: inactive

Results for O=C(COCC(=O)N/N=C/c1ccc(F)cc1)N/N=C/c1ccc(F)cc1 ?
HDAC3 inh: inactive; PolyA inhibitor: inactive; T cruzi inh: inactive; AI-2 QS mod: inactive; Efflux pump inh: 1.8; Yeast cmpd fluor: inactive; CaMdr1 efflux inh: inactive; Cdr2 pump inh: inactive; CaCdr1 efflux inh: inactive

How did CC(NC(=O)COc1ccc(-c2nnco2)cc1)c1ccc(Cl)cc1Cl (configuration not stated) do in these assays?
HDAC3 inh: inactive; PolyA inhibitor: inactive; T cruzi inh: inactive; AI-2 QS mod: inactive; Efflux pump inh: inactive

Results for COc1ccc(Cn2c(=O)c3[nH]cnc3n(-c3ccccc3C)c2=O)cc1 ?
PolyA inhibitor: inactive; T cruzi inh: inactive; AI-2 QS mod: inactive; Efflux pump inh: 0.8; Yeast cmpd fluor: inactive; CaMdr1 efflux inh: inactive; Cdr2 pump inh: inactive; CaCdr1 efflux inh: inactive

Screening results: PubChem, several laboratories
